Assay outcomes as filed in PubChem.
Tb hexokinase: Trypanosoma brucei hexokinase 1 inhibitors, primary screen, biochemical, G6PDH-coupled NADH absorbance, MLSCN library. hexokinase 1 [Trypanosoma brucei]. recombinant TbHK1, G6PDH-coupled NADH A340. inhibition, % at 10 µM. actives 0.11% (n = 220,000);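 active = inhibition of 50% or more in the single-dose primary screen; inactive = inhibition below 50%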
14-3-3 Bad inh: inhibitors of 14-3-3 zeta/Bad binding, primary screen, biochemical, TR-FRET, bovine 14-3-3 zeta. TR-FRET 14-3-3zeta/Dy647-pBad peptide displacement, 1 h. inhibition, % at 21.7 µM. actives 0.71% (n = 220,000);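 active = inhibition above about 70%, limit read from the data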;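 also: 0% = full 14-3-3 plus peptide FRET controls and 100% = background without 14-3-3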
Hck Nef HTS: inhibitors of Nef-activated human Hck kinase, primary screen, biochemical, Z-Lyte FRET, 384-well, Hck-YEEI; inhibition, % at 20 µM; Tyrosine-protein kinase HCK (Homo sapiens), P08631; actives 0.68% (n = 220,000); Recombinant Hck-YEEI plus Nef, Z-Lyte FRET kinase assay; AID 463187, 2010;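 active = Hck-Nef kinase inhibition above about 50%, limit read from the data; inactive = inhibition below that limit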;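 also: 0% = DMSO with Hck plus Nef and 100% = Hck alone without Nef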
MDM2 E3 inh: MDM2-luciferase reporter signal enhancers, primary screen, MDM2 E3 ligase inhibitor project, cell-based, luminescence, 1536-well; E3 ubiquitin-protein ligase Mdm2 (Homo sapiens), Q00987; cell-based MDM2 ubiquitination luciferase reporter, 2 h; 0 = plate control, 100 = twice control, blank-subtracted; signal enhancement, % at 5 µM; actives 0.11% (n = 210,000);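 active = signal enhancement of 30% or more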;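 also: luminescence tracks abundance of the self-degrading MDM2-luciferase fusion protein; higher signal means inhibition of MDM2 E3 ligase activity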
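Buffer or medium: Cells held in DMEM | Assay system: Stable mammalian line carrying autodegrading MDM2–luciferase fusion reporter | Quantity: 2000 cells/well | Times: 4 h settle plus 2 h compound, 37 °C | Doses: One concentration, 5 µM, with 0.2% DMSO | Technique: Luminescence with SteadyLite reagent, 15 min at room temperature | Benchmarks: Plate controls and plate blanks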
Wee1 degr inh: Wee1 degradation inhibitors, primary screen, cell-based, HeLa, Wee1K328M-luciferase, luminescence; AID 1321, 2008; actives 1.2% (n = 220,000); HeLa Luc-Wee1K328M stability; 100% = proteasome inhibitor MG132 effect; Wee1-like protein kinase (Homo sapiens), P30291; reporter increase, % at 5 µM;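 active = activation above the mean of all tested compounds plus 3 SD, set per screening run, cut at about 8.8% in these data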;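 also: cells exposed to compound for 20 h before luminescence read; 0% = DMSO alone and 100% = MG132 at 30 µM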
Target sequence (P30291 whole entry K328M): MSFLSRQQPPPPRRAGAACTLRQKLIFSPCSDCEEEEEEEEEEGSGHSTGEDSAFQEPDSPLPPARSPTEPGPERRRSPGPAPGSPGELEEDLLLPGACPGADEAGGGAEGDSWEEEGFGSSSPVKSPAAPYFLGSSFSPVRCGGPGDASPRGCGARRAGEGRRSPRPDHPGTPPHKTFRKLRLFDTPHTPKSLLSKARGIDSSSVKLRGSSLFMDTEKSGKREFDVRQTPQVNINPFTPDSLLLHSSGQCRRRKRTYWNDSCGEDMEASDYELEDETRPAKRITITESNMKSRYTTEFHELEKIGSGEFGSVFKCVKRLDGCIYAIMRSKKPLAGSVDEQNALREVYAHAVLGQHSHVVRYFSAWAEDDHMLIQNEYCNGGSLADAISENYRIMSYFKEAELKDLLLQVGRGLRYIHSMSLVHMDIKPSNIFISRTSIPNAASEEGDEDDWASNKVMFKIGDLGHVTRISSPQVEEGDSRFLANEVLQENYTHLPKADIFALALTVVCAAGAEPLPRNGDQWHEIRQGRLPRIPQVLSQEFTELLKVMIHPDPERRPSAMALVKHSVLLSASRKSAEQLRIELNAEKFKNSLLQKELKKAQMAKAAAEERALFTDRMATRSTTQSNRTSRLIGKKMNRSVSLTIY
Wee1 stab conf: Wee1 degradation inhibitors, confirmation, cell-based, HeLa, Wee1K328M-luciferase, luminescence, triplicate | HeLa Luc-Wee1K328M degradation; vehicle 0%, proteasome-blocked wells 100% | activation, % at 5 µM | shares compounds with Wee1 degr inh | actives 4% (n = 1,100); in the data active = activation above about 8.9%
Active calls of the source: *; · = no result shown. Only some compounds are listed: those with a hit (about 2.7% of all), similar ones and a draw of the others.

SMILES | Tb hexokinase | 14-3-3 Bad inh | Hck Nef HTS | MDM2 E3 inh | Wee1 degr inh | Wee1 stab conf
CC1CCCC(C)N1C(=O)CSc1nnc(CSc2ncccn2)n1C (stereo not given) | -2 | -4 | -2 | -17 | 1 | ·
Cc1ccc2nc(C)c(C(=O)O)cc2c1 | -3 | -5 | 27 | -11 | 0 | ·
O=S(=O)(Nc1nc2ccccc2nc1NCC1CCCO1)c1cccc(Cl)c1 (stereo not given) | -35 | -4 | 8 | -6 | 2 | ·
CC(=O)N1CCc2cc(N=NC3=C(O)CC(C)(C)CC3=O)ccc21 | -4 | -2 | -8 | -16 | 17* | -1
COc1cc(CNc2ccccc2SC)cc(OC)c1OC | 0 | 40 | 2 | -18 | 0 | ·
Cc1c(NC(=O)CCC(=O)N2CCCCC2)c(=O)n(-c2ccccc2)n1C | 10 | 8 | 0 | 1 | -1 | ·
O=C(CSc1ccc(F)cc1)NC1CCCCC1 | -3 | -7 | -1 | -17 | 12* | 2
Cc1ccc(C(=O)CC(C(=O)O)P(=O)(c2ccccc2)c2ccccc2)cc1 (stereo not given) | -6 | -3 | 10 | 2 | 14* | 1
CC(C)CNC(=S)N(Cc1ccco1)Cc1cc2cc3c(cc2[nH]c1=O)OCCO3 | 21 | -24 | 3 | -3 | -1 | ·
Nc1ncc(Br)cc1Br | -8 | 3 | 3 | -16 | -1 | ·
Cc1onc(-c2ccccc2)c1C(=O)N1CCN(C)CC1 | -5 | 1 | 0 | -36 | 17* | -1
Clc1cccc(-c2cc3nc4c(c(N5CCNCC5)n3n2)CCCC4)c1 | -3 | 3 | 3 | · | 12* | -1
O=C(Cc1ccccc1)Nc1ccccc1N1CCOCC1 | -3 | -3 | 1 | -6 | 21* | 1
Cc1ccn(CCSCC(=O)O)n1 | -1 | -3 | -1 | -20 | -3 | ·
Cc1ccc(NS(=O)(=O)c2ccc(NS(=O)(=O)c3cccs3)cc2)cc1 | -2 | 2 | -1 | -23 | 11* | 0
Cc1ccc(N(CC(O)CN2C(=O)NC(C)(C)C2=O)S(=O)(=O)c2ccc(C)cc2)cc1 (stereo not given) | 0 | -2 | 2 | -12 | 13* | 0
CC(C)C1CC(c2csc(N)n2)CCO1 (stereo not given) | 3 | 6 | -1 | -14 | 13* | 0
CCOc1ccc(/C=N/NC(=O)Cc2cccs2)cc1 | -7 | -7 | -5 | -10 | 14* | 0
Cc1cc(C)n(CCN(C)Cc2nc(Cc3ccccc3F)no2)n1 | -5 | -6 | 17 | 13 | 11* | 0
COc1ccc(NC(=O)CNS(=O)(=O)c2ccc(Cl)cc2)cc1OC | 1 | 13 | 4 | -65 | 15* | 3
CCNC(=O)C(=O)NCC1OCCCN1S(=O)(=O)c1cccs1 (stereo not given) | -7 | -6 | -1 | · | 4 | ·
O=[N+]([O-])c1ccc(Sc2cccc[n+]2[O-])c2nonc12 | -20 | 6 | -147 | -69 | 40* | 43*
O=C(CN1CCOCC1)n1c2c(c3ccccc31)CCCC2 | 8 | -2 | -38 | -12 | 1 | ·
CC(=O)N(C)c1ccc(N=Nc2c(C)[nH]n(C(N)=S)c2=O)cc1 | -11 | -13 | -2 | -40 | 17* | 2
CCNS(=O)(=O)c1ccc(OC)c(C(=O)NC2CCCCC2)c1 | -3 | -2 | -12 | -5 | 2 | ·
SMILES | Tb hexokinase | 14-3-3 Bad inh | Hck Nef HTS | MDM2 E3 inh | Wee1 degr inh | Wee1 stab conf
CCN1c2ccccc2-c2nc3ccccc3n2C1c1ccncc1 (stereo not given) | -13 | 3 | 21 | -8 | 16* | -1
COC(=O)c1c(C)nn(-c2ccc(F)c(Cl)c2)c1-c1cc(C)on1 | -5 | -2 | 9 | -19 | -2 | ·
COc1ccc(C2N=C(c3ccccc3)C(C)(C)N2O)cc1 (stereo not given) | -5 | -2 | -1 | -12 | 31* | 1
O=S1(=O)N=C(Nc2ccc(N3CCOCC3)c(Cl)c2)c2ccccc21 | -12 | -5 | -1 | -7 | 11* | 6
N#C/C(=C\c1cn[nH]c1-c1ccccc1Br)C(=O)O | -5 | -15 | 19 | 14 | 13* | -1
CCN(CC)CCn1c(SCC(=O)Nc2cccc(OC)c2)nc2c(sc3ccccc32)c1=O | 1 | 19 | 18 | -12 | 12* | 5
CC1CCCCN1C(=O)Cn1c(=O)n(-c2ccc(F)cc2)c(=O)c2sccc21 (stereo not given) | -1 | -12 | -10 | -10 | 11* | 4
COc1ccccc1-c1cc(-c2ccccc2)nc(SC(C(N)=O)c2ccccc2)c1C#N (stereo not given) | 1 | 12 | 6 | -20 | 0 | ·
Cc1ccc(N(C(C)C(=O)Nc2cccc(N(C)S(C)(=O)=O)c2)S(C)(=O)=O)cc1 (stereo not given) | 3 | -9 | 4 | -1 | -1 | ·
O=C(N/N=C/c1cccs1)/C(=C/c1ccccc1)NC(=O)c1ccccc1 | -37 | -8 | 0 | · | 12* | -2
CCC1CCCCN1C(=O)CCc1nnc(C2CCCCC2)o1 (stereo not given) | -5 | -5 | 13 | -10 | 0 | ·
COc1ccc2c(c1)nc(SCC(C)O)n2C (stereo not given) | -8 | 3 | 1 | -14 | 2 | ·
COc1ccc(OC)c2[nH]c(=O)c(CCNC(=O)CC(C)C)cc12 | -8 | 7 | 0 | -4 | 11* | 0
CCCCS(=O)(=O)Nc1ccc2cn[nH]c2c1 | -3 | -17 | 21 | -3 | -2 | ·
Cc1ccc2nc(N(CCCN(C)C)C(=O)c3cc4ccccc4oc3=O)sc2c1 | -7 | 2 | -3 | -3 | 15* | -2
CN(Cc1ccsc1)C(=O)CCc1nnc(CCCc2ccccc2)o1 | -1 | -1 | 19 | -1 | 11* | 2
O=C(O)/C=C/C(=O)NCCC(c1ccccc1)c1ccccc1 | -11 | -10 | 3 | -11 | 5 | ·
O=C(Nc1cc(=O)[nH]c2ncnn12)c1ccco1 | -6 | 4 | -3 | -8 | 5 | ·
CC1CCCN(CC(O)COC(c2ccccc2)c2ccccc2)C1 (stereo not given) | 6 | -7 | 25 | -4 | 12* | -1
CC(C)(C)NC(=O)/C(=C/c1ccccc1F)NC(=O)c1ccc([N+](=O)[O-])cc1 | -2 | -3 | 26 | -11 | 15* | 2
CCN(CC)c1ncnc2c1cnn2Cc1ccc(Cl)cc1 | -2 | -15 | 21 | -3 | -5 | ·
